Assay results: ChEMBL document CHEMBL1130149, “Medetomidine analogs as alpha 2-adrenergic ligands. 3. Synthesis and biological evaluation of a new series of medetomidine analogs and their potential binding interactions with alpha 2-adrenoceptors involving a "methyl pocket"” (J Med Chem, 1997)

How the values were obtained:
[1] = target: Adrenergic receptor alpha (Rattus norvegicus) (UniProt P15823+P23944+P43140+P22086+P19328+P22909); assay: Relative affinity for Alpha 2 over Alpha 1 adrenergic receptors; type: protein assay
[2] = target: T1, Adrenergic receptor alpha-2 (Rattus norvegicus, UniProt P22086+P19328+P22909); assay: Displacement of [3H]rauwolscine from Alpha-2 adrenergic receptor of rat brain membranes; type: cell membranes, Membrane
T1 sequence (P22086 whole entry): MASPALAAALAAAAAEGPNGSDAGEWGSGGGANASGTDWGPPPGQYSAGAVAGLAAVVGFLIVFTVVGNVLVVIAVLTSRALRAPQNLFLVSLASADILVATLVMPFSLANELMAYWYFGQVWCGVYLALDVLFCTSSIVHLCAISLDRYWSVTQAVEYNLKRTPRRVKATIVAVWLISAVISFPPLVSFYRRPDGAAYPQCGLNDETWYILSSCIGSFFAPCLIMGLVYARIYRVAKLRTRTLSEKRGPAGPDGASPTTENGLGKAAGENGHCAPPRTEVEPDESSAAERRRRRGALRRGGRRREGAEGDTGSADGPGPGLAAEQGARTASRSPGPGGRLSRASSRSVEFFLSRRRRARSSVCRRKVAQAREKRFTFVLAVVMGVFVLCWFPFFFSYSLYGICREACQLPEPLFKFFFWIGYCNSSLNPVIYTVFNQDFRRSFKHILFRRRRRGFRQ
T1 sequence (P19328 whole entry): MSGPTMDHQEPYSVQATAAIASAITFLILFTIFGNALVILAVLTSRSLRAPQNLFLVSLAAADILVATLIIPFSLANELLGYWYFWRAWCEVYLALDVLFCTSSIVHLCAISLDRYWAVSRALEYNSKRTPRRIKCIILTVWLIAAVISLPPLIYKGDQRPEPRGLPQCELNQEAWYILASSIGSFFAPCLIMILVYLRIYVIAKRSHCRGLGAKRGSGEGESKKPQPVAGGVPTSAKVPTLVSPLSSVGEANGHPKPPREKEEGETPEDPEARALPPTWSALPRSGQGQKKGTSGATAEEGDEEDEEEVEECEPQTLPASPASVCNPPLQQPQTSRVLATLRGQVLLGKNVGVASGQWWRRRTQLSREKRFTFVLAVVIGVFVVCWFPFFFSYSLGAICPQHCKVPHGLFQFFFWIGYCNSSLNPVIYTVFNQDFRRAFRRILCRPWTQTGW
T1 sequence (P22909 whole entry): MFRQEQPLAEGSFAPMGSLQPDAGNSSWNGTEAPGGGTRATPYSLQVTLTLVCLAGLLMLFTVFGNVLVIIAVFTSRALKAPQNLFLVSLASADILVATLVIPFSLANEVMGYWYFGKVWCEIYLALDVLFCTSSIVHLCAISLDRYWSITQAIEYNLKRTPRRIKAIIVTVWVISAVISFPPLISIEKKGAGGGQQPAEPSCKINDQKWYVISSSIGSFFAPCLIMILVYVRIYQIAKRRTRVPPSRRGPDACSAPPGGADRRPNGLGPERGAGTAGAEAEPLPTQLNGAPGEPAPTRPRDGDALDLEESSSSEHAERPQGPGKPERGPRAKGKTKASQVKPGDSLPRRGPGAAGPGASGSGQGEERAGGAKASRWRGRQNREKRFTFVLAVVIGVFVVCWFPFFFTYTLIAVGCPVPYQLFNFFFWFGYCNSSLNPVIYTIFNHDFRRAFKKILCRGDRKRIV
In short: (§1)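 Rat brain membrane fractions incubated with 0.2 nM [3H]rauwolscine for α2 sites. Nonspecific binding defined with 10 μM phentolamine. IC50 (analog concentration reducing specific binding by 50%) converted to Ki by Ki = IC50(1 + [L]/Kd), where [L] is the radioligand concentration and Kd its equilibrium dissociation constant.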

[3] = target: T2, Adrenergic receptor alpha-1 (Rattus norvegicus, UniProt P15823+P23944+P43140); assay: Displacement of [3H]-prazosin from Alpha-1 adrenergic receptor of rat brain membranes; type: cell membranes, Membrane
T2 sequence (P15823 whole entry): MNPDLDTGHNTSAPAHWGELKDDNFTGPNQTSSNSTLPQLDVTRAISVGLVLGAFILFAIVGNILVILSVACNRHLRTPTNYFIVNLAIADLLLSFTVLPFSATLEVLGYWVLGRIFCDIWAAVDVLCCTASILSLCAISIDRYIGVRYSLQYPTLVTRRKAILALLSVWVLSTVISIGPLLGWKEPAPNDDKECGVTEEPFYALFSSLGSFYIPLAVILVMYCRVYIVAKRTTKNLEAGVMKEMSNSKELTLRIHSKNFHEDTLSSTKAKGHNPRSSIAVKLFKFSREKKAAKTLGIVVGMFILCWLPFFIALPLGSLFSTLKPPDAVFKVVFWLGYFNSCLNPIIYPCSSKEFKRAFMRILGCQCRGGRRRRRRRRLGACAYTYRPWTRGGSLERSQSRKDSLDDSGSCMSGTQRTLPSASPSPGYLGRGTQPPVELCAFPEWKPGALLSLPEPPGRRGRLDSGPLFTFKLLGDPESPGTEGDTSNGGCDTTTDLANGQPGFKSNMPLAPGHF
T2 sequence (P23944 whole entry): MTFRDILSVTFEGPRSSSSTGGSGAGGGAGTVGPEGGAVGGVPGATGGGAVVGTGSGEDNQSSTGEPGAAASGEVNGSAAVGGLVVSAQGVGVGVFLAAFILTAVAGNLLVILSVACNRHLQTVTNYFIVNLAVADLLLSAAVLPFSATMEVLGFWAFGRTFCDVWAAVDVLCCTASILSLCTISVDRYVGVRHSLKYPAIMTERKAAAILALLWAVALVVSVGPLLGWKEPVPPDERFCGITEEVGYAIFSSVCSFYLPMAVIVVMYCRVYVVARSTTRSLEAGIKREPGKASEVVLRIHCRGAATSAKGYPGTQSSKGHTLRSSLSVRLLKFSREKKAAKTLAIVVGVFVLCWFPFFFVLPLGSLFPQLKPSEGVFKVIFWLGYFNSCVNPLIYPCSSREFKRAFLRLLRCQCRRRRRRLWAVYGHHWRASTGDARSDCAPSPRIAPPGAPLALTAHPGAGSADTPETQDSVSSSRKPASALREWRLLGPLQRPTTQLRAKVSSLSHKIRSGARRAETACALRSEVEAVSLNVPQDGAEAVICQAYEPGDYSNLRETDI
T2 sequence (P43140 whole entry): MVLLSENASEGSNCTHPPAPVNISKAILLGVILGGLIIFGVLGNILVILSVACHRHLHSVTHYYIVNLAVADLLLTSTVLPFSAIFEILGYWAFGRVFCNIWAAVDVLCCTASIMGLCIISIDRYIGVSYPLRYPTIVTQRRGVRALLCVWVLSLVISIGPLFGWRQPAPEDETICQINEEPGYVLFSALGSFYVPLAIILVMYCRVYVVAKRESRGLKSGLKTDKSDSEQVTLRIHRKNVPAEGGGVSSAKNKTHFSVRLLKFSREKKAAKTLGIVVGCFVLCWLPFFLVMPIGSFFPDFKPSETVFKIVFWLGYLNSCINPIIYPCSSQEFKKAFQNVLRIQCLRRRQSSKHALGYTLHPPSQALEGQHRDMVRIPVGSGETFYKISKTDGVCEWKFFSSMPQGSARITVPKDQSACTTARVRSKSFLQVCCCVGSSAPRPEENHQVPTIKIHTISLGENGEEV
In short: as §1, with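 “0.1” for “0.2”, “[3H]prazosin” for “[3H]rauwolscine”, “α1” for “α2”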

Row | Structure (SMILES) | Selectivity [1] | Ki [2] [nM] | Ki [3] [nM]
1 | COc1ccc2c(c1)CCC=C2c1c[nH]cn1 | 2.81 | 580 | 1630
2 | Cc1cccc2c1CCC2c1c[nH]cn1 (stereo not given) | 8.29 | 8.8 | 73
3 | COc1ccc2c(c1)C(c1c[nH]cn1)CCC2 (stereo not given) | 8.81 | 201 | 1770
4 | Cc1cc(C)c2c(c1)C(c1c[nH]cn1)=CCC2 | 12.8 | 232 | 2960
5 | Cc1cccc(C(C)c2c[nH]cn2)c1C (stereo not given) | 44.4 |  | 
6 | C1=C(c2c[nH]cn2)c2cccc(OCc3ccccc3)c2CC1 | 3.09 | 2670 | 8250
7 | COc1cccc2c1CCC=C2c1c[nH]cn1 | 2.1 | 1420 | 2970
8 | COc1ccc2c(c1)C(c1c[nH]cn1)=CCC2 | 9.03 | 1570 | 14200
9 | COc1cccc2c1CCCC2c1c[nH]cn1 (stereo not given) | 2.48 | 98 | 243
10 | Cc1cccc2c1CCCC2c1c[nH]cn1 (stereo not given) | 2.01 | 95 | 191
11 | COc1ccc2c(c1)CCCC2c1c[nH]cn1 (stereo not given) | 1.17 | 169 | 198
12 | Oc1cccc2c1CCCC2c1c[nH]cn1 (stereo not given) | 2.01 | 63 | 126
13 | Cc1cc(C)c2c(c1)C(c1c[nH]cn1)CCC2 (stereo not given) | 1.27 | 103 | 131
14 | Cc1cccc2c1CCC=C2c1c[nH]cn1 | 32 | 31 | 992
